Columns and labels:
Format in all cases: functional
A549 = experiment: Growth inhibition of human A549 cells at 10 uM after 48 hrs by SRB assay; conditions: A549, 48 h, read-out: GI
How it was run: (§1)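 Cells grown in RPMI 1640 with 5% FBS and 2 mM L-glutamine, plated at 5000–40,000 cells/well by doubling time and preincubated 24 h (37 °C, 5% CO2); a time-zero plate is TCA-fixed. Single dose added, then 48 h incubation. Fixed with cold TCA, stained with 0.4% SRB, dye solubilized in 10 mM Tris base, absorbance at 515 nm; percent growth vs time-zero and untreated control.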

MOLT-4 = experiment: Growth inhibition of human MOLT4 cells at 10 uM after 48 hrs by SRB assay; conditions: MOLT-4, 48 h, read-out: GI; how it was run: as §1
OVCAR-8 = experiment: Growth inhibition of human OVCAR8 cells at 10 uM after 48 hrs by SRB assay; conditions: OVCAR-8, 48 h, read-out: GI; how it was run: as §1
M14 = experiment: Growth inhibition of human M14 cells at 10 uM after 48 hrs by SRB assay; conditions: M14, 48 h, read-out: GI; how it was run: as §1
LOX IMVI = experiment: Growth inhibition of human LOXIMVI cells at 10 uM after 48 hrs by SRB assay; conditions: read-out: GI; how it was run: as §1
SW-620 = experiment: Growth inhibition of human SW620 cells at 10 uM after 48 hrs by SRB assay; conditions: SW-620, 48 h, read-out: GI
How it was run: (§2)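 NCI 60-cell-line screen with a single 10 µM dose. Cells are grown in RPMI 1640 with 5% FBS and 2 mM L-glutamine, plated at 5000–40,000 cells/well according to doubling time, and preincubated 24 h at 37 °C, 5% CO2; time-zero plates are TCA-fixed at that point. Drug exposure is 48 h. Adherent cells are fixed with cold TCA, stained with 0.4% SRB in 1% acetic acid and read at 515 nm. Percent growth is calculated relative to time-zero and untreated controls and reported as GI%.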

MDA-MB-231 = experiment: Growth inhibition of human MDA-MB-231 cells at 10 uM after 48 hrs by SRB assay; conditions: MDA-MB-231, 48 h, read-out: GI; how it was run: as §1
NCI-H23 = experiment: Growth inhibition of human NCI-H23 cells at 10 uM after 48 hrs by SRB assay; conditions: NCI-H23, 48 h, read-out: GI; how it was run: as §1
NCI-H522 = experiment: Growth inhibition of human NCI-H522 cells at 10 uM after 48 hrs by SRB assay; conditions: NCI-H522, 48 h, read-out: GI; how it was run: as §1
ACHN = experiment: Growth inhibition of human ACHN cells at 10 uM after 48 hrs by SRB assay; conditions: read-out: GI; how it was run: as §1
[1] = Growth inhibition of human HCC2998 cells at 10 uM after 48 hrs by SRB assay; conditions: HCC 2998, 48 h, read-out: GI; how it was run: as §1
SR = experiment: Growth inhibition of human SR cells at 10 uM after 48 hrs by SRB assay; conditions: read-out: GI; how it was run: as §2
HOP-62 = experiment: Growth inhibition of human HOP62 cells at 10 uM after 48 hrs by SRB assay; conditions: HOP-62, 48 h, read-out: GI; how it was run: as §1
SK-OV-3 = experiment: Growth inhibition of human SKOV3 cells at 10 uM after 48 hrs by SRB assay; conditions: SK-OV-3, 48 h, read-out: GI; how it was run: as §2
U-251 = experiment: Growth inhibition of human U251 cells at 10 uM after 48 hrs by SRB assay; conditions: U-251, 48 h, read-out: GI; how it was run: as §2
CAKI-1 = experiment: Growth inhibition of human Caki1 cells at 10 uM after 48 hrs by SRB assay; conditions: CAKI-1, 48 h, read-out: GI; how it was run: as §1
OVCAR-3 = experiment: Growth inhibition of human OVCAR3 cells at 10 uM after 48 hrs by SRB assay; conditions: OVCAR-3, 48 h, read-out: GI; how it was run: as §1
SNB-75 = experiment: Growth inhibition of human SNB75 cells at 10 uM after 48 hrs by SRB assay; conditions: SNB-75, 48 h, read-out: GI; how it was run: as §2
SF-295 = experiment: Growth inhibition of human SF295 cells at 10 uM after 48 hrs by SRB assay; conditions: SF-295, 48 h, read-out: GI; how it was run: as §1
KM12 = experiment: Growth inhibition of human KM12 cells at 10 uM after 48 hrs by SRB assay; conditions: KM12, 48 h, read-out: GI; how it was run: as §1
UACC-257 = experiment: Growth inhibition of human UACC257 cells at 10 uM after 48 hrs by SRB assay; conditions: UACC-257, 48 h, read-out: GI; how it was run: as §2
NCI-H226 = experiment: Growth inhibition of human NCI-H226 cells at 10 uM after 48 hrs by SRB assay; conditions: NCI-H226, 48 h, read-out: GI; how it was run: as §1
OVCAR-5 = experiment: Growth inhibition of human OVCAR5 cells at 10 uM after 48 hrs by SRB assay; conditions: OVCAR-5, 48 h, read-out: GI; how it was run: as §1
SK-MEL-2 = experiment: Growth inhibition of human SK-MEL-2 cells at 10 uM after 48 hrs by SRB assay; conditions: SK-MEL-2, 48 h, read-out: GI; how it was run: as §1
786-0 = experiment: Growth inhibition of human 786-0 cells at 10 uM after 48 hrs by SRB assay; conditions: 786-0, 48 h, read-out: GI; how it was run: as §1
SK-MEL-5 = experiment: Growth inhibition of human SK-MEL-5 cells at 10 uM after 48 hrs by SRB assay; conditions: SK-MEL-5, 48 h, read-out: GI; how it was run: as §1
HOP-92 = experiment: Growth inhibition of human HOP92 cells at 10 uM after 48 hrs by SRB assay; conditions: HOP-92, 48 h, read-out: GI; how it was run: as §1
COLO 205 = experiment: Growth inhibition of human COLO205 cells at 10 uM after 48 hrs by SRB assay; conditions: COLO 205, 48 h, read-out: GI; how it was run: as §1
SN12C = experiment: Growth inhibition of human SN12C cells at 10 uM after 48 hrs by SRB assay; conditions: read-out: GI; how it was run: as §2
HT-29 = experiment: Growth inhibition of human HT-29 cells at 10 uM after 48 hrs by SRB assay; conditions: HT-29, 48 h, read-out: GI; how it was run: as §1
IGROV-1 = experiment: Growth inhibition of human IGROV1 cells at 10 uM after 48 hrs by SRB assay; conditions: IGROV-1, 48 h, read-out: GI; how it was run: as §1
K562 = experiment: Growth inhibition of human K562 cells at 10 uM after 48 hrs by SRB assay; conditions: K562, 48 h, read-out: GI; how it was run: as §1
SF-539 = experiment: Growth inhibition of human SF539 cells at 10 uM after 48 hrs by SRB assay; conditions: SF-539, 48 h, read-out: GI; how it was run: as §1
CCRF-CEM = experiment: Growth inhibition of human CCRF-CEM cells at 10 uM after 48 hrs by SRB assay; conditions: read-out: GI; how it was run: as §1
Hs-578T = experiment: Growth inhibition of human Hs578T cells at 10 uM after 48 hrs by SRB assay; conditions: read-out: GI; how it was run: as §1
Malme-3M = experiment: Growth inhibition of human MALME-3M cells at 10 uM after 48 hrs by SRB assay; conditions: read-out: GI; how it was run: as §1

SMILES | inhibition of growth at 10 µM (A549) | inhibition of growth at 10 µM (MOLT-4) | inhibition of growth at 10 µM (OVCAR-8) | inhibition of growth at 10 µM (M14) | inhibition of growth at 10 µM (LOX IMVI) | inhibition of growth at 10 µM (SW-620) | inhibition of growth at 10 µM (MDA-MB-231) | inhibition of growth at 10 µM (NCI-H23) | inhibition of growth at 10 µM (NCI-H522) | inhibition of growth at 10 µM (ACHN) | inhibition of growth at 10 µM [1] | inhibition of growth at 10 µM (SR) | inhibition of growth at 10 µM (HOP-62) | inhibition of growth at 10 µM (SK-OV-3) | inhibition of growth at 10 µM (U-251) | inhibition of growth at 10 µM (CAKI-1) | inhibition of growth at 10 µM (OVCAR-3) | inhibition of growth at 10 µM (SNB-75) | inhibition of growth at 10 µM (SF-295) | inhibition of growth at 10 µM (KM12) | also measured
O=c1c2cccc3c(Nc4ccc(Br)cn4)ccc(c32)c2nc3ccccc3n12 | < 20% | < 20% | < 20% | < 20% | < 20% | < 20% | 33.8% | < 20% | < 20% | < 20% | 25.2% | 47.1% | < 20% | < 20% | < 20% | < 20% | < 20% | 56% | < 20% | 22.8% | inhibition of growth at 10 µM (UACC-257): < 20%; inhibition of growth at 10 µM (NCI-H226): < 20%; inhibition of growth at 10 µM (OVCAR-5): < 20%; inhibition of growth at 10 µM (SK-MEL-2): < 20%; inhibition of growth at 10 µM (786-0): < 20%; inhibition of growth at 10 µM (SK-MEL-5): 23.8%; inhibition of growth at 10 µM (HOP-92): 37.6%; inhibition of growth at 10 µM (COLO 205): < 20%; inhibition of growth at 10 µM (SN12C): < 20%; inhibition of growth at 10 µM (HT-29): < 20%; inhibition of growth at 10 µM (IGROV-1): 51.1%; inhibition of growth at 10 µM (K562): < 20%; inhibition of growth at 10 µM (SF-539): < 20%; inhibition of growth at 10 µM (CCRF-CEM): < 20%; inhibition of growth at 10 µM (Hs-578T): < 20%; inhibition of growth at 10 µM (Malme-3M): < 20%
O=c1c2cccc3c(N4CCCC4)ccc(c32)c2nc3ccccc3n12 | 67.4% | 97.4% | 34% | < 20% | 48.3% | 40.5% | 22.9% | 31.8% | 28.9% | 47.6% | 29.6% | 79.8% | 33.9% | 20.9% | 35.3% | 48.7% | < 20% | 27% | 40.2% | < 20% | inhibition of growth at 10 µM (UACC-257): < 20%; inhibition of growth at 10 µM (NCI-H226): 44.7%; inhibition of growth at 10 µM (OVCAR-5): < 20%; inhibition of growth at 10 µM (SK-MEL-2): < 20%; inhibition of growth at 10 µM (786-0): < 20%; inhibition of growth at 10 µM (SK-MEL-5): 35.5%; inhibition of growth at 10 µM (HOP-92): 59.3%; inhibition of growth at 10 µM (COLO 205): 36.4%; inhibition of growth at 10 µM (SN12C): 35.2%; inhibition of growth at 10 µM (HT-29): 22.2%; inhibition of growth at 10 µM (IGROV-1): 42.9%; inhibition of growth at 10 µM (K562): 24%; inhibition of growth at 10 µM (SF-539): < 20%; inhibition of growth at 10 µM (CCRF-CEM): 46.3%; inhibition of growth at 10 µM (Hs-578T): 32.8%; inhibition of growth at 10 µM (Malme-3M): 29.6%
